Converted amounts (≈) assume the structure as drawn.

Data set [1] in a line: Aqueous solubility in 25 mM N-glycyl-glycine and 10 mM MgSO4 (pH 7.8). The data set is classed as physicochemical. Conditions: 25 mM N-glycyl-glycine and 10 mM MgSO4 buffer, read-out: S. Summed up: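 Diol solubility measured at 25 ± 1 °C in pH 7.8 buffer (25 mM N-glycylglycine, 10 mM MgSO4), a modified Curry method; dissolved diol quantified by inhibition of firefly luciferase. Values mean ± SE.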

Data set [2] can be described thus: Inhibition constant for firefly luciferase was evaluated. Also noted: species or system Lampyridae. Summed up:
(§1)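 Luciferase purified from Photinus pyralis lanterns by affinity chromatography; light-emission assay at 25 ± 1 °C with 2 mM ATP, competitive versus luciferin. Diols added in ethanol (final 23 mM, also in controls). Triplicate activities at ~5 diol levels each paired with control; Ki by weighted least squares from ~15 estimates; EC50 = 2Ki at luciferin Km.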

Data set [3] is described as follows: Headecane/water partition coefficient expressed as the equilibrium ratio of the molar concentration in n-hexadecane to that in the buffer. The data set is classed as physicochemical. Summed up: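 Molar partition between n-hexadecane and pH 7.8 glycylglycine/MgSO4 buffer at 25 ± 1 °C; aqueous diol measured by luciferase method; at least five independent determinations per diol; mean ± SE.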

Data set [4] in a line: Concentration which inhibits luciferase activity by 50% when the luciferon concentration is at its Km. Also noted: species or system Lampyridae. Summed up: as §1
Data set [5] is described as follows: Concentration which anesthetizes 50% of a population of Rana temporaria tadpoles at 20 degrees Centigrade. The data set is classed as functional, frog. In outline: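 Rana temporaria tadpoles (20–25 mm) at 20 ± 1 °C, six per beaker in 7–10 beakers of tap water with graded diol. Endpoint: no reflex to gentle glass-rod tap on side or snout, tested every 15 min up to 2 h; Waud dose–response analysis. Convulsing tadpoles excluded.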

Take `OCCCCCCC(Br)CCCCCO` (stereo not given): the solubility in data set [1] came to 2260 µM (≈ 636 µg/mL). For the same compound, the Ki (in general, the dissociation constant of the complex between target and ligand, obtained from inhibition or displacement) in data set [2] was 14.6 µM. Also, the Khd in data set [3] was found to be 0.32. The EC50 (in general, the concentration that produces a half-maximal response) in data set [4] was 29.2 µM; in data set [5], 97 µM.

Regarding `OCCCCCCCCCC(Br)CCO` (stereo not given), the solubility in data set [1] was 800 µM (≈ 225 µg/mL). This compound showed a Ki in data set [2] of 0.87 µM. Also, in data set [3], the Khd stood at 3.1. The EC50 was found to be 1.74 µM in data set [4] and 56 µM in data set [5].

Regarding `OCCCCCCCCCCC(Br)CO` (stereo not given), the solubility in data set [1] was determined as 725 µM (≈ 204 µg/mL). Also, the affinity in data set [2] corresponds to a Ki of 0.44 µM. Further, the Khd in data set [3] was 13. For the same compound, the EC50 in data set [4] worked out at 0.88 µM; in data set [5] it was 34 µM.

Turning to `OCCCCCCCC(Br)CCCCO` (stereo not given), in data set [1], the solubility came to 2340 µM (≈ 658 µg/mL). Further, the Ki in data set [2] stood at 3.69 µM. For the same compound, the Khd in data set [3] is 0.9. The EC50 was determined as 7.38 µM in data set [4] and 29 µM in data set [5].

Regarding `OCCCCCCCCCCCCO`, the solubility in data set [1] was 95 µM (≈ 19.2 µg/mL). The compound also showed a Ki in data set [2] of 0.77 µM. The Khd in data set [3] came to 4.7. Moreover, the values for the EC50 in data set [4] and in data set [5] were 1.54 µM and 39 µM, respectively.

The values above are taken from ChEMBL document CHEMBL1126662, “Synthesis and use of the n-bromododecane-1,12-diols as conformational probes for general anesthetic target sites” (J Med Chem, 1993).
